ChEMBL document CHEMBL4400518, “Synthesis, antimicrobial and cytotoxic activities, and molecular docking studies of N-arylsulfonylindoles containing an aminoguanidine, a semicarbazide, and a thiosemicarbazide moiety” (Eur J Med Chem, 2019)
Values after ≈ are worked out from the molar mass of the structure shown.

What was measured:
[1] = Selectivity index, ratio of IC50 for HEK293T cells to MIC for methicillin-resistant Staphylococcus aureus ATCC 43300; type: toxicity; conditions: human, read-out: Selectivity Index
Pseudomonas aeruginosa [2] = assay: Antibacterial activity against multidrug-resistant Pseudomonas aeruginosa ATCC BAA-2111 measured after 24 hrs by ELISA; type: functional; conditions: ATCC BAA-2111, 24 h
Procedure, shortened: (§1)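 Broth serial dilution MIC. Mid-log bacteria in Mueller-Hinton or Tryptone Soya broth, diluted 1000-fold and inoculated at 10^5 CFU/mL. Compounds from DMSO stock, final DMSO ≤0.05%. Incubated 24 h at 37 °C; growth read as absorbance at 630 nm. MIC is the lowest concentration giving complete growth inhibition. Three independent experiments.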

HEK-293T = assay: Cytotoxicity against HEK293T cells measured after 48 hrs by CCK8 assay; type: cell-based; conditions: Homo sapiens
Procedure, shortened: (§2)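 Cells kept in DMEM with 10% FBS and penicillin-streptomycin at 37 °C, 5% CO2. About 1×10^4 cells per well attached for 24 h, then exposed for 48 h to 0.3, 1, 3, 10, 30 and 100 µmol/L of compound, in triplicate wells. CCK-8 added for 3 h, OD read at 450 nm. IC50 is the concentration inhibiting growth by 50%.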

Escherichia coli [3] = assay: Antibacterial activity against Escherichia coli CMCC 44568 assessed as ratio of MIC after and before 16 passages at sub-MIC; type: functional
Procedure, shortened: (§3)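 Resistance by serial passage. After an initial broth-dilution MIC, bacteria grown at MIC/2 were transferred to a fresh MIC assay every 22 h incubation, repeatedly. Norfloxacin was the comparator antibiotic. MIC was tracked against passage day.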

[4] = Selectivity index, ratio of IC50 for HEK293T cells to MIC for Bacillus subtilis CMCC 63501; type: toxicity; conditions: human, read-out: Selectivity Index
SGC-7901 = assay: Cytotoxicity against human SGC7901 cells measured after 48 hrs by CCK8 assay; type: functional, cell-based; conditions: SGC-7901, 48 h; procedure, shortened: as §2
Bacillus subtilis = assay: Antibacterial activity against Bacillus subtilis CMCC 63501 measured after 24 hrs by ELISA; type: functional; conditions: CMCC 63501, 24 h
Procedure, shortened: (§4)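 Broth microdilution MIC. Mid-log bacteria in MHB or TSB diluted 1000-fold, inoculated at 10^5 CFU/mL. Compounds added from DMSO stocks; final DMSO at most 0.05%. Incubation 24 h at 37 °C. Growth read as absorbance at 630 nm. MIC taken as the lowest concentration giving complete growth inhibition. Three independent experiments.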

[5] = Selectivity index, ratio of IC50 for HEK293T cells to MIC for Escherichia coli CMCC 25922; type: toxicity; conditions: human, read-out: Selectivity Index
Pseudomonas aeruginosa [6] = assay: Antibacterial activity against Pseudomonas aeruginosa CMCC 10104 measured after 24 hrs by ELISA; type: functional; conditions: CMCC 10104, 24 h; procedure, shortened: as §4
Escherichia coli [7] = assay: Antibacterial activity against Escherichia coli CMCC 25922 measured after 24 hrs by ELISA; type: functional; conditions: CMCC 25922, 24 h; procedure, shortened: as §4
[8] = Selectivity index, ratio of IC50 for HEK293T cells to MIC for Streptococcus pyogenes CMCC 32067; type: toxicity; conditions: human, read-out: Selectivity Index
[9] = Selectivity index, ratio of IC50 for HEK293T cells to MIC for Pseudomonas aeruginosa CMCC 27853; type: toxicity; conditions: human, read-out: Selectivity Index
Pseudomonas aeruginosa [10] = assay: Antibacterial activity against Pseudomonas aeruginosa CMCC 27853 measured after 24 hrs by ELISA; type: functional; conditions: CMCC 27853, 24 h; procedure, shortened: as §4
Streptococcus pneumoniae = assay: Antibacterial activity against Streptococcus pneumoniae CMCC 31968 measured after 24 hrs by ELISA; type: functional; conditions: CMCC 31968, 24 h
[11] = Cytotoxicity against human A590 cells measured after 48 hrs by CCK8 assay; type: functional, cell-based; procedure, shortened: as §2
[12] = Selectivity index, ratio of IC50 for HEK293T cells to MIC for methicillin-resistant Staphylococcus aureus ATCC 33591; type: toxicity; conditions: human, read-out: Selectivity Index
[13] = Selectivity index, ratio of IC50 for HEK293T cells to MIC for Streptococcus pneumoniae CMCC 31968; type: toxicity; conditions: human, read-out: Selectivity Index
Staphylococcus aureus [14] = assay: Antibacterial activity against Staphylococcus aureus CMCC(B) 26003 measured after 24 hrs by ELISA; type: functional; conditions: CMCC(B) 26003, 24 h; procedure, shortened: as §4
[15] = Selectivity index, ratio of IC50 for HEK293T cells to MIC for Staphylococcus aureus CMCC 25923; type: toxicity; conditions: human, read-out: Selectivity Index
[16] = Selectivity index, ratio of IC50 for HEK293T cells to MIC for multidrug-resistant Escherichia coli ATCC BAA-196; type: toxicity; conditions: human, read-out: Selectivity Index
[17] = Selectivity index, ratio of IC50 for HEK293T cells to MIC for Staphylococcus aureus CMCC(B) 26003; type: toxicity; conditions: human, read-out: Selectivity Index
[18] = Selectivity index, ratio of IC50 for HEK293T cells to MIC for Enterococcus faecalis CMCC 29212; type: toxicity; conditions: human, read-out: Selectivity Index
[19] = Selectivity index, ratio of IC50 for HEK293T cells to MIC for Escherichia coli CMCC 44568; type: toxicity; conditions: human, read-out: Selectivity Index
Staphylococcus aureus [20] = assay: Antibacterial activity against methicillin-resistant Staphylococcus aureus ATCC 33591 measured after 24 hrs by ELISA; type: functional; conditions: ATCC 33591, 24 h; procedure, shortened: as §1
Enterococcus faecalis = assay: Antibacterial activity against Enterococcus faecalis CMCC 29212 measured after 24 hrs by ELISA; type: functional; conditions: CMCC 29212, 24 h; procedure, shortened: as §4
[21] = Selectivity index, ratio of IC50 for HEK293T cells to MIC for multidrug-resistant Pseudomonas aeruginosa ATCC BAA-2111; type: toxicity; conditions: human, read-out: Selectivity Index
Staphylococcus aureus [22] = assay: Antibacterial activity against methicillin-resistant Staphylococcus aureus ATCC 43300 measured after 24 hrs by ELISA; type: functional; conditions: ATCC 43300, 24 h; procedure, shortened: as §1
Streptococcus pyogenes = assay: Antibacterial activity against Streptococcus pyogenes CMCC 32067 measured after 24 hrs by ELISA; type: functional; conditions: CMCC 32067, 24 h; procedure, shortened: as §4
Escherichia coli [23] = assay: Antibacterial activity against Escherichia coli CMCC 44568 measured after 24 hrs by ELISA; type: functional; conditions: CMCC 44568, 24 h; procedure, shortened: as §4
Staphylococcus aureus [24] = assay: Antibacterial activity against Staphylococcus aureus CMCC 25923 measured after 24 hrs by ELISA; type: functional; conditions: CMCC 25923, 24 h; procedure, shortened: as §4
Staphylococcus aureus [25] = assay: Antibacterial activity against Staphylococcus aureus CMCC 25923 assessed as ratio of MIC after and before 16 passages at sub-MIC; type: functional; procedure, shortened: as §3
[26] = Selectivity index, ratio of IC50 for HEK293T cells to MIC for Pseudomonas aeruginosa CMCC 10104; type: toxicity; conditions: human, read-out: Selectivity Index
Escherichia coli [27] = assay: Antibacterial activity against multidrug-resistant Escherichia coli ATCC BAA-196 measured after 24 hrs by ELISA; type: functional; conditions: ATCC BAA-196, 24 h; procedure, shortened: as §1

With `C/C(=N/NC(=N)N)c1cn(S(=O)(=O)c2ccc(C)cc2)c2ccc(Br)cc12` the selectivity ratio [1] was 50.4, the MIC (Pseudomonas aeruginosa [2]) was > 71.6 µM and the IC50 (HEK-293T) was 56.4 µM. It also gave a Ratio (Escherichia coli [3]) of 0, a selectivity ratio [4] of 12.6 and an IC50 (SGC-7901) of 1.51 µM. For the same compound, the MIC (Bacillus subtilis) was 4.47 µM (≈ 2 µg/mL), the selectivity ratio [5] was 0.2 and the MIC (Pseudomonas aeruginosa [6]) was > 286 µM. For the same compound, the MIC (Escherichia coli [7]) was 286 µM (≈ 128 µg/mL), the selectivity ratio [8] was 0.2 and the selectivity ratio [9] was < 0.2. For the same compound, the MIC (Pseudomonas aeruginosa [10]) was > 286 µM, the MIC (Streptococcus pneumoniae) was 2.24 µM (≈ 1 µg/mL) and the IC50 [11] was 4.44 µM. For the same compound, the selectivity ratio [12] was 25.2, the selectivity ratio [13] was 25.2 and the MIC (Staphylococcus aureus [14]) was 4.47 µM (≈ 2 µg/mL). The selectivity ratio [15] was 25.2, the selectivity ratio [16] was 101 and the selectivity ratio [17] was 12.6. The selectivity ratio [18] was 6.31, the selectivity ratio [19] was 50.4 and the MIC (Staphylococcus aureus [20]) was 2.24 µM (≈ 1 µg/mL). For the same compound, the MIC (Enterococcus faecalis) was 8.94 µM (≈ 4.01 µg/mL), the selectivity ratio [21] was < 0.79 and the MIC (Staphylococcus aureus [22]) was 1.12 µM (≈ 0.502 µg/mL). It also gave an MIC (Streptococcus pyogenes) of 286 µM (≈ 128 µg/mL), an MIC (Escherichia coli [23]) of 1.12 µM (≈ 0.502 µg/mL) and an MIC (Staphylococcus aureus [24]) of 2.24 µM (≈ 1 µg/mL). For the same compound, the Ratio (Staphylococcus aureus [25]) was 0, the selectivity ratio [26] was < 0.2 and the MIC (Escherichia coli [27]) was 0.56 µM (≈ 0.251 µg/mL).

`CCn1cc(C(=O)O)c(=O)c2cc(F)c(N3CCNCC3)cc21` [NORFLOXACIN] gave an MIC (Pseudomonas aeruginosa [2]) of 3.13 µM (≈ 1 µg/mL), a Ratio (Escherichia coli [3]) of 16 and an MIC (Bacillus subtilis) of 6.27 µM (≈ 2 µg/mL). It also gave an MIC (Pseudomonas aeruginosa [6]) of 12.5 µM (≈ 4 µg/mL), an MIC (Escherichia coli [7]) of 0.39 µM (≈ 0.125 µg/mL) and an MIC (Pseudomonas aeruginosa [10]) of 6.27 µM (≈ 2 µg/mL). For the same compound, the MIC (Streptococcus pneumoniae) was > 401 µM, the MIC (Staphylococcus aureus [14]) was 0.39 µM (≈ 0.125 µg/mL) and the MIC (Staphylococcus aureus [20]) was 0.78 µM (≈ 0.249 µg/mL). The MIC (Enterococcus faecalis) was 3.13 µM (≈ 1 µg/mL), the MIC (Staphylococcus aureus [22]) was 1.57 µM (≈ 0.501 µg/mL) and the MIC (Streptococcus pyogenes) was > 401 µM. It also gave an MIC (Escherichia coli [23]) of 0.39 µM (≈ 0.125 µg/mL), an MIC (Staphylococcus aureus [24]) of 0.39 µM (≈ 0.125 µg/mL) and a Ratio (Staphylococcus aureus [25]) of 32. For the same compound, the MIC (Escherichia coli [27]) was 1.57 µM (≈ 0.501 µg/mL).
